How the values were obtained:
Format in all cases: functional
TK-10 = assay: Cytotoxicity against human TK10 cells assessed as cell growth at 10 uM; details: Homo sapiens, TK-10; read-out: Activity
In short: (§1)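 Single-dose screen at 10 μM across the 60-cell-line panel. Cells grown in RPMI 1640 with 5% FBS and 2 mM L-glutamine, seeded at 5,000–40,000 cells/well according to doubling time, and treated 24 h later. Exposure lasted 48 h at 37 °C, 5% CO₂. Adherent cells were fixed with cold TCA, suspension cells were fixed settled, and both were stained with SRB and read at 515 nm. Growth % was recorded, with inhibition % = 100 − growth %.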

[1] = Growth inhibition of human NCI60 cells at 10 uM after 48 hrs by sulforhodamine B assay relative to control
In short: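 Single 10 µM dose across the 60-line panel for 48 h, with the same culture, TCA fixation and SRB 515 nm read-out. Inhibition % = 100 − growth %, given as the mean over the 60 cell lines.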

SF-268 = assay: Cytotoxicity against human SF268 cells assessed as cell growth at 10 uM; in short: as §1
NCI-H226 = assay: Cytotoxicity against human NCI-H226 cells assessed as cell growth at 10 uM; in short: as §1
OVCAR-3 = assay: Cytotoxicity against human OVCAR-3 cells assessed as cell growth at 10 uM; details: Homo sapiens, OVCAR-3; read-out: Activity; in short: as §1
MDA-MB-231 = assay: Cytotoxicity against human MDA-MB-231 cells assessed as cell growth at 10 uM; details: Homo sapiens, MDA-MB-231; read-out: Activity; in short: as §1
COLO 205 = assay: Cytotoxicity against human COLO205 cells assessed as cell growth at 10 uM
In short: (§2)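 Single-concentration screen at 10 μM across the 60-cell-line panel (nine tissue types); growth percentage recorded per cell line, with inhibition taken as 100 minus growth percentage.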

IGROV-1 = assay: Cytotoxicity against human IGROV1 cells assessed as cell growth at 10 uM; details: Homo sapiens, IGROV-1; read-out: Activity; in short: as §1
HCT-15 = assay: Cytotoxicity against human HCT15 cells assessed as cell growth at 10 uM; in short: as §2
A498 = assay: Cytotoxicity against human A498 cells assessed as cell growth at 10 uM; details: Homo sapiens, A498; read-out: Activity; in short: as §2
SW-620 = assay: Cytotoxicity against human SW620 cells assessed as cell growth at 10 uM; in short: as §1
UO-31 = assay: Cytotoxicity against human UO31 cells assessed as cell growth at 10 uM; details: Homo sapiens, UO-31; read-out: Activity; in short: as §1
HCC 2998 = assay: Cytotoxicity against human HCC2998 cells assessed as cell growth at 10 uM; in short: as §2
NCI/ADR-RES = assay: Cytotoxicity against human NCI/ADR-RES cells assessed as cell growth at 10 uM; details: Homo sapiens, NCI/ADR-RES; read-out: Activity; in short: as §1
T47D = assay: Cytotoxicity against human T47D cells assessed as cell growth at 10 uM; details: Homo sapiens, T47D; read-out: Activity; in short: as §1
BT-549 = assay: Cytotoxicity against human BT549 cells assessed as cell growth at 10 uM; in short: as §2
786-0 = assay: Cytotoxicity against human 786-0 cells assessed as cell growth at 10 uM; details: Homo sapiens, 786-0; read-out: Activity; in short: as §2
OVCAR-5 = assay: Cytotoxicity against human OVCAR5 cells assessed as cell growth at 10 uM; in short: as §1
OVCAR-4 = assay: Cytotoxicity against human OVCAR4 cells assessed as cell growth at 10 uM; in short: as §1
UACC-257 = assay: Cytotoxicity against human UACC257 cells assessed as cell growth at 10 uM; details: Homo sapiens, UACC-257; read-out: Activity; in short: as §1
K562 = assay: Cytotoxicity against human K562 cells assessed as cell growth at 10 uM; in short: as §1
PC-3 = assay: Cytotoxicity against human PC3 cells assessed as cell growth at 10 uM; details: Homo sapiens, PC-3; read-out: Activity; in short: as §1
HCT-116 = assay: Cytotoxicity against human HCT116 cells assessed as cell growth at 10 uM; in short: as §2
SK-MEL-2 = assay: Cytotoxicity against human SK-MEL-2 cells assessed as cell growth at 10 uM; details: Homo sapiens, SK-MEL-2; read-out: Activity; in short: as §1
HT-29 = assay: Cytotoxicity against human HT-29 cells assessed as cell growth at 10 uM; in short: as §2
NCI-H460 = assay: Cytotoxicity against human NCI-H460 cells assessed as cell growth at 10 uM; in short: as §1
MCF7 = assay: Cytotoxicity against human MCF7 cells assessed as cell growth at 10 uM; details: Homo sapiens, MCF7; read-out: Activity; in short: as §1
Malme-3M = assay: Cytotoxicity against human MALME-3M cells assessed as cell growth at 10 uM; in short: as §1
HOP-62 = assay: Cytotoxicity against human HOP62 cells assessed as cell growth at 10 uM; in short: as §2
KM12 = assay: Cytotoxicity against human KM12 cells assessed as cell growth at 10 uM; in short: as §1
MDA-MB-468 = assay: Cytotoxicity against human MDA-MB-468 cells assessed as cell growth at 10 uM; details: Homo sapiens, MDA-MB-468; read-out: Activity; in short: as §1
OVCAR-8 = assay: Cytotoxicity against human OVCAR8 cells assessed as cell growth at 10 uM; details: Homo sapiens, OVCAR-8; read-out: Activity; in short: as §1
UACC-62 = assay: Cytotoxicity against human UACC62 cells assessed as cell growth at 10 uM; details: Homo sapiens, UACC-62; read-out: Activity; in short: as §1
SK-MEL-5 = assay: Cytotoxicity against human SK-MEL-5 cells assessed as cell growth at 10 uM; details: Homo sapiens, SK-MEL-5; read-out: Activity; in short: as §1
NCI-H322M = assay: Cytotoxicity against human NCI-H322M cells assessed as cell growth at 10 uM; in short: as §1
SK-OV-3 = assay: Cytotoxicity against human SKOV3 cells assessed as cell growth at 10 uM; details: Homo sapiens, SK-OV-3; read-out: Activity; in short: as §1
EKVX = assay: Cytotoxicity against human EKVX cells assessed as cell growth at 10 uM; in short: as §2
NCI-H23 = assay: Cytotoxicity against human NCI-H23 cells assessed as cell growth at 10 uM; in short: as §1

SMILES: CC(=O)c1ccccc1-c1ccc(-c2ccnc(NC(=O)Nc3cc(C(F)(F)F)cc(C(F)(F)F)c3)n2)cn1.Cl
- growth at 10 µM (TK-10): 90.3%
- growth inhibition (GI) [1]: 9.74%
- Activity (SF-268): 83.42%
- Activity (NCI-H226): 103.94%
- growth at 10 µM (OVCAR-3): 108%
- growth at 10 µM (MDA-MB-231): 83.7%
- Activity (COLO 205): 88.27%
- growth at 10 µM (IGROV-1): 91%
- Activity (HCT-15): 95.89%
- growth at 10 µM (A498): 113%
- Activity (SW-620): 95.07%
- growth at 10 µM (UO-31): 75%
- Activity (HCC 2998): 88.79%
- growth at 10 µM (NCI/ADR-RES): 80.9%
- growth at 10 µM (T47D): 85.4%
- Activity (BT-549): 63.01%
- growth at 10 µM (786-0): 79.5%
- Activity (OVCAR-5): 81.55%
- Activity (OVCAR-4): 98.42%
- growth at 10 µM (UACC-257): 102%
- Activity (K562): 80.11%
- growth at 10 µM (PC-3): 89.9%
- Activity (HCT-116): 81.77%
- growth at 10 µM (SK-MEL-2): 78.8%
- Activity (HT-29): 95.08%
- Activity (NCI-H460): 93.37%
- growth at 10 µM (MCF7): 89.8%
- Activity (Malme-3M): 85.32%
- Activity (HOP-62): 90.22%
- Activity (KM12): 92.08%
- growth at 10 µM (MDA-MB-468): 74.7%
- growth at 10 µM (OVCAR-8): 90.8%
- growth at 10 µM (UACC-62): 94.3%
- growth at 10 µM (SK-MEL-5): 103%
- Activity (NCI-H322M): 92.06%
- growth at 10 µM (SK-OV-3): 76.5%
- Activity (EKVX): 87.92%
- Activity (NCI-H23): 84.35%
